Experiment [1] can be described thus: inhibitors of TNFa-induced NFkB p65 translocation, primary screen, imaging, HUVEC, MLSMR starter and 10KST1 sets (AID 438;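 active = inhibition above 20% together with a positive visual image hit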;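 also: compound added about 3h40 before a 20 min TNFalpha stimulation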;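 as to inhibition: signal is the nuclear over cytoplasmic p65 intensity ratio per well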). The note with it: HUVEC TNFa-induced p65 nuclear translocation; cell count: measured here: nuclei count (cytotoxicity indicator), at 2.08 µM; inhibition: at 2 µM, stronger effect = higher value, 0% TNFa-plus-vehicle, 100% no-TNFa wells.
Experiment [2] can be described thus: endothelial E-selectin expression blockers – imaging, HUVEC, immunofluorescence, MLSMR starter and 10KST1 sets, primary screen (AID 487).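 As to inhibition: signal is fraction of cell area covered by stained E-selectin grains.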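 As to nuclei count: 100% = median nuclei count of all wells on the same plate.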 The settings on record: HUVEC TNFalpha-induced E-selectin immunofluorescence imaging, at 2 µM; inhibition: stronger effect = higher value; nuclei count: measured here: cell number, toxicity.
Experiment [3] can be described thus: Primary imaging screen for DUSP6 inhibitors that restore phospho-Erk in transfected HeLa cells, chemical complementation (AID 609;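 active = compounds giving at least 50% inhibition in the cell-based MKP-3 phosphatase rescue imaging test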;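 as to inhibition: phospho-Erk level distribution per well compared with pooled transfected vehicle control wells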). The note with it: HeLa MKP-3 transfected, phospho-Erk imaging KS statistic, at 10 µM, cells stimulated with TPA for 15 min.
Experiment [4] concerns the target Dual specificity protein phosphatase 6 (Homo sapiens) (UniProt Q16828). The description is as above. The note with it: HeLa MKP-3 transfected, phospho-Erk imaging KS statistic; at 10 µM; stronger effect = higher value; cells stimulated with TPA for 15 min.
For experiment [5], the target named is Voltage-gated potassium channel subunit beta-2 (Rattus norvegicus) (UniProt P62483). Description: inhibitors of rat Kvbeta2 reductase activity – biochemical, NADPH fluorescence, primary screen (AID 622;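 active = fluorescence slope higher than the sample average by over 3 SD, cut at about -0.22 in these data, passing the limit was not always enough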;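 also: slope of raw intensity against log time taken from 70 to 1610 s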). The settings on record: recombinant KvBeta, 4-cyanobenzaldehyde reduction, at 10 µM, stronger effect = higher value.
Sequence of Voltage-gated potassium channel subunit beta-2 (Rattus norvegicus) (P62483 whole entry, looked up): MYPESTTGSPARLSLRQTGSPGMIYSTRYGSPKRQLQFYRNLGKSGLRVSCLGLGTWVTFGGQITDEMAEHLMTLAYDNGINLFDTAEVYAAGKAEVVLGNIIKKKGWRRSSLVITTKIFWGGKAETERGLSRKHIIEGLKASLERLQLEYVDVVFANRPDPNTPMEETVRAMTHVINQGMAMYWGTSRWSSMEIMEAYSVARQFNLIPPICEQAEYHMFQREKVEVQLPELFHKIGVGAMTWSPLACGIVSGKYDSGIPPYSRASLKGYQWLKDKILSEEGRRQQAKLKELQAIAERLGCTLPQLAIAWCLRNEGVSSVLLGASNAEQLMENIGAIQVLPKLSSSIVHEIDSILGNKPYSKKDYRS
Experiment [6] has the same target. Description: enhancers of rat Kvbeta2 NADPH turnover – biochemical, NADPH fluorescence, primary screen (AID 623;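 active = NADPH fluorescence slope more negative than the mean of all samples by about 3 SD, 99.7% confidence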;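 also: fluorescence intensity change per second fitted from 20 to 320 s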). The note with it: Recombinant KvBeta, NADPH fluorescence decrease slope, 10 min; at 10 µM; stronger effect = lower value.
Experiment [7] has as its target Alpha-2C adrenergic receptor (Homo sapiens) (UniProt P18825). Kind of experiment: compounds altering alpha2C-coupled GIRK flux – cell-based, HEK293 alpha2C/GIRK1/2, thallium flux, primary screen (AID 624;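 active = fluorescence slope after compound addition differing from the mean of all screened samples at 99.7% confidence, in either direction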;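 also: slope of fluorescence ratio to pre-addition baseline per second over 15 to 24 s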). The settings on record: thallium flux BTC fluorescence, at 10 µM, actives lie on both sides.
Experiment [8] can be described thus: inhibitors of larval lipid processing in zebrafish, primary screen, whole organism, PED6 fluorescence, gall bladder and intestine (AID 686;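 active = a full or partial loss of lipid-probe fluorescence in the fish gall bladder, intestine or both, judged by eye; inactive = no fluorescence loss, or compound toxic to the fish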;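 also: signal comes from phospholipase A2 cleavage of quenched PED6 carried via bile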). The note with it: Zebrafish larvae PED6 lipid processing, fluorescence scoring; screened at 20 µM (by protocol). The procedure, abridged: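 Doses: 20 µM single dose. Test system: live zebrafish larvae aged 5-7 days, whole organism. Quantity: five larvae per well. Measured by: By-eye fluorescence microscopy. Reagent: ingested quenched lipid PED6 at 100 nM. Read-out: visual per-well fluorescence inhibition score. Times: overnight exposure of larvae to compound plus PED6.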

The nature of experiment [9]: loss of swimming-algae plug formation – whole organism, Chlamydomonas reinhardtii, WT vs cilia-less mutant, absorbance, 96-well, primary screen (AID 463189;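 active = inhibition at or above 50% relative to wild type and mutant plate controls; inactive = inhibition below 50%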;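 also: 0% = wild type cc124 cells in DMSO and 100% = ciliumless bld1 mutant cells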). The settings on record: Chlamydomonas reinhardtii gravitaxis, OD600 absorbance, 2 days; at 10 µM; stronger effect = higher value.
Where [10] appears, read: measured here: cell density z-score.
Where [11] appears, read: measured here: nuclear c-Myc green intensity z-score.
[12] abbreviates: measured here: nuclear pErk red intensity z-score, stronger effect = higher value.

The source made the active and inactive calls.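 The calls were made as follows, unless noted: active = visually confirmed hit in the image check and inhibition above 20%; inconclusive = visually confirmed hit but inhibition not above 20%; inactive = no visual hit in the image check.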

Sequence of Dual specificity protein phosphatase 6 (Homo sapiens) (Q16828 whole entry, looked up): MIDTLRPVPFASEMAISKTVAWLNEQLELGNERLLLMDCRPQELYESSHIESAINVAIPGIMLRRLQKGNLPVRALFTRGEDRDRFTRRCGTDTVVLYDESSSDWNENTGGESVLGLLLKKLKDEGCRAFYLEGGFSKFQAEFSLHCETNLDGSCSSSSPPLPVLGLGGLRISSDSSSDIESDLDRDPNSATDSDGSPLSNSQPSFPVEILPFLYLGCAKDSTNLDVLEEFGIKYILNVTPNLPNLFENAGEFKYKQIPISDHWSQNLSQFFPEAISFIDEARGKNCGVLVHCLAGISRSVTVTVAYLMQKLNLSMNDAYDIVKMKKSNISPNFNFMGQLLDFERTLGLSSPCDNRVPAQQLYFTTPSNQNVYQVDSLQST
Sequence of Alpha-2C adrenergic receptor (Homo sapiens) (P18825 whole entry, looked up): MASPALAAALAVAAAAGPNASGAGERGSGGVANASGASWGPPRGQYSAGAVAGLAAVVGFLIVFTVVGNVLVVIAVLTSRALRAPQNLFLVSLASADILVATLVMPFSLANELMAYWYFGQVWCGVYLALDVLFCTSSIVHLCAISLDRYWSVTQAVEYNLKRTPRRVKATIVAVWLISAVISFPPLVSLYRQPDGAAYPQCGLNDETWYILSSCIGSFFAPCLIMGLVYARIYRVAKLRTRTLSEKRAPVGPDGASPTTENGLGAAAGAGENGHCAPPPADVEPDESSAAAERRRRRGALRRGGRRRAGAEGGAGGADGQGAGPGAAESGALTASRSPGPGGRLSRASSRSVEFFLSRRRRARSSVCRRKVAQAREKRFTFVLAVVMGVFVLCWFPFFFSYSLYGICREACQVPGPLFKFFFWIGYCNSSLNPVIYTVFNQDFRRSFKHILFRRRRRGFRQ

Take `O=C(Nc1ncn[nH]1)c1c(Cl)ccc(Cl)c1Cl`: the cell count in experiment [1] was 597. Also, the inhibition in experiment [1] is -1.6% (inactive); in experiment [2], 20% (inactive); in experiment [4], -15% (inactive); in [9], 0.721% (inactive). Besides, the nuclei count in experiment [2] is 162%. Besides, the z-score in experiment [3] (setting [10]) is -1.37; in experiment [3] (setting [11]), 0.992; in experiment [3] (setting [12]), 0.69. In addition, in [5], the fluorescence slope is -0.362 (inactive). Further, the NADPH fluorescence slope in [6] was -8.7e-06 (inactive). Besides, the slope in [7] is 0.00528 (inactive). In [8], the molecule was classed as inactive.

As for `Cn1c(SCC(=O)NCc2ccccc2)nc2ccccc21`, the cell count in [1] is 325. The inhibition in [1] was 1.6% (inactive); in [2], -60.9% (inactive); in experiment [4], 3.66% (inactive); in [9], 26.1% (inactive). This molecule also gave a nuclei count in [2] of 79.7%. In addition, the z-score in experiment [3] (setting [10]) is 0.441; in experiment [3] (setting [11]), 2.21; in experiment [3] (setting [12]), -0.441. Also, the fluorescence slope in experiment [5] was -0.364 (inactive). For the same molecule, in experiment [6], the NADPH fluorescence slope was -2.1e-05 (inactive). The slope in experiment [7] is 0.00569 (inactive). The outcome in experiment [8] is “inactive; toxic”.

With `O=C(CCC(=O)CCN1CCCCC1)CCN1CCCCC1`, the cell count in experiment [1] amounted to 641. Besides, the inhibition in experiment [1] was -2.1% (inactive); in experiment [2], 5.3% (inactive); in experiment [4], 15.1% (inactive); in experiment [9], 12.4% (inactive). This molecule also displayed a nuclei count in [2] of 170%. For the same molecule, the z-score in experiment [3] (setting [10]) was -0.3; in experiment [3] (setting [11]) it was 1.66; in experiment [3] (setting [12]), 0.253. The fluorescence slope in experiment [5] is -0.506 (inactive). In addition, in experiment [6], the NADPH fluorescence slope is -0.000129 (inactive). In addition, in experiment [7], the slope was 0.00498 (inactive). In addition, the molecule was called inactive in experiment [8].

`Clc1ccc2[nH]c3c(NCCCN4CCOCC4)ncnc3c2c1`: in [1], the cell count amounted to 471. For the same molecule, the inhibition in experiment [1] is -7.1% (inactive); in experiment [2], -31.4% (inactive); in [4], -13.3% (inactive); in [9], -7.19% (inactive). Also, in experiment [2], the nuclei count came out at 102%. In addition, the results for the z-score in [3] (setting [10]), in [3] (setting [11]) and in experiment [3] (setting [12]) were -0.293, -0.352 and 1.38, respectively. For the same molecule, the fluorescence slope in [5] was -0.52 (inactive). Moreover, the NADPH fluorescence slope in [6] was 6.4e-06 (inactive). Also, the slope in experiment [7] is 0.00501 (inactive). Besides, the molecule was called inactive in experiment [8].

Consider `CC(C)OC(=O)c1sc2nc3c(cc2c1N)C(=O)CCC3`, for which the cell count in [1] was 334. Also, the inhibition is -8% (inactive) in [1], -109% (inactive) in experiment [2], 9.42% (inactive) in experiment [4] and -4.23% (inactive) in [9]. Also, the nuclei count in experiment [2] turned out to be 159%. Moreover, the z-score in experiment [3] (setting [10]) is 1.59; in [3] (setting [11]) it was -1.25; in experiment [3] (setting [12]), -0.674. Further, the fluorescence slope in [5] was -0.403 (inactive). In experiment [6], the NADPH fluorescence slope is -9.2e-05 (inactive). Further, the slope in experiment [7] was 0.0073 (inactive). In experiment [8], the outcome was inactive.

As for `c1coc(-c2nc3nc4ccccc4nc3n2-c2ccc3c(c2)OCCO3)c1`, the cell count in experiment [1] came out at 365. The inhibition was -1.4% (inactive) in experiment [1], -29.5% (inactive) in [2], 11.4% (inactive) in experiment [4] and 12.2% (inactive) in [9]. Further, in [2], the nuclei count worked out at 152%. For the same molecule, the z-score in [3] (setting [10]) was 0.934; in experiment [3] (setting [11]), 0.669; in experiment [3] (setting [12]), -1.25. Further, the fluorescence slope in experiment [5] is -0.363 (inactive). In addition, in experiment [6], the NADPH fluorescence slope is -0.000166 (inactive). The slope in experiment [7] is 0.00503 (inactive). Moreover, the molecule was classed as inactive in [8].

On to `CCCC(=O)Nn1cnc2c(c1=O)C1(CCCC1)Cc1ccccc1-2`, for which the cell count in experiment [1] came to 558. Moreover, the inhibition in [1] is -2.6% (inactive); in [2], -157% (inactive); in experiment [4], 11.9% (inactive); in [9], -19.9% (inactive). Also, in experiment [2], the nuclei count was 108%. The results for the z-score in experiment [3] (setting [10]), in experiment [3] (setting [11]) and in experiment [3] (setting [12]) were -0.794, -0.594 and -0.952, respectively. The fluorescence slope in experiment [5] is -0.327 (inactive). The NADPH fluorescence slope in experiment [6] is 2.7e-05 (inactive). In addition, the slope in experiment [7] is 0.00422 (inactive). In experiment [8], the outcome was inactive.

Take `Cc1nc2c(c(=O)n1CC1CCCO1)c1nc3ccccc3nc1n2CCC(C)C` (centres undefined): the cell count in experiment [1] stood at 327. Moreover, the inhibition in [1] was -4.1% (inactive); in experiment [2], -30.1% (inactive); in experiment [4] it was -0.584% (inactive); in experiment [9], 24.8% (inactive). The nuclei count in experiment [2] worked out at 177%. The figures for the z-score in experiment [3] (setting [10]), in experiment [3] (setting [11]) and in [3] (setting [12]) were 1.21, -0.55 and 1.04, respectively. Besides, the fluorescence slope in [5] is -0.381 (inactive). For the same molecule, the NADPH fluorescence slope in experiment [6] is -0.000104 (inactive). In experiment [7], the slope is 0.00821 (inactive). The molecule was classed as inactive in experiment [8].

For the molecule `COc1ccc(C=NCCC2(O)CC(C)N(C)CC2C)cc1` (centres undefined), in experiment [1], the cell count amounted to 340. In addition, the inhibition is -16.4% (inactive) in experiment [1], -85.1% (inactive) in experiment [2], -7.01% (inactive) in experiment [4] and 7.82% (inactive) in experiment [9]. Besides, the nuclei count in [2] is 131%. The z-score was 0.907 in experiment [3] (setting [10]), -0.705 in experiment [3] (setting [11]) and -1.22 in [3] (setting [12]). Moreover, in experiment [5], the fluorescence slope is -0.427 (inactive). Moreover, in experiment [6], the NADPH fluorescence slope was -6e-05 (inactive). In [7], the slope is 0.00607 (inactive). Also, the result in [8] was inactive.

Turning to `CC(=O)N1CC=C2C(C#N)=C(N)C(C#N)(C#N)[C@H](c3ccoc3)[C@H]2C1`, the cell count in experiment [1] amounted to 364. For the same molecule, the inhibition in experiment [1] was -12.2% (inactive); in experiment [2] it was -63% (inactive); in experiment [4] it was -4.7% (inactive); in [9] it was -0.734% (inactive). The molecule further returned a nuclei count in experiment [2] of 90.4%. Besides, the z-score in experiment [3] (setting [10]) is 0.865; in experiment [3] (setting [11]) it was 0.398; in experiment [3] (setting [12]), -2.11. For the same molecule, the fluorescence slope in experiment [5] was -0.371 (inactive). In addition, the NADPH fluorescence slope in experiment [6] is 7.7e-06 (inactive). In addition, the slope in [7] is 0.00495 (inactive). In addition, the molecule was classed as inactive in [8].

For the molecule `Cn1c(=O)oc2cc(C(=O)c3ccccc3)ccc21`, the cell count in experiment [1] was determined as 442. The inhibition in experiment [1] is -7.7% (inactive); in experiment [2], -42.8% (inactive); in experiment [4], 1.04% (inactive); in [9], -6.29% (inactive). The molecule further returned a nuclei count in experiment [2] of 177%. Moreover, the z-score in [3] (setting [10]) is 0.0253; in [3] (setting [11]), -0.374; in experiment [3] (setting [12]), -0.71. For the same molecule, in [5], the fluorescence slope is -0.332 (inactive). For the same molecule, in experiment [6], the NADPH fluorescence slope is -3.5e-05 (inactive). For the same molecule, the slope in [7] is 0.00473 (inactive). In experiment [8], the molecule was called inactive.

As for `CCN(CC)CCCn1c(C)cc2c(c1=O)C(c1cccc(Cl)c1)C(C#N)=C(N)O2` (centres undefined), the cell count in experiment [1] was 448. The inhibition is 13.8% (inactive) in [1], -49.3% (inactive) in experiment [2], 2.46% (inactive) in experiment [4] and -6.29% (inactive) in experiment [9]. In [2], this molecule came in with a nuclei count of 146%. The z-score was -0.339 in experiment [3] (setting [10]), 0.269 in experiment [3] (setting [11]) and 1.37 in [3] (setting [12]). Besides, the fluorescence slope in experiment [5] is -0.388 (inactive). The NADPH fluorescence slope in [6] is -4.3e-05 (inactive). For the same molecule, the slope in experiment [7] is 0.00525 (inactive). Besides, the result in experiment [8] was inactive.

Consider `O=C(Nc1ccc2c(c1)OCO2)c1cc2n(n1)C(C(F)(F)F)CC(c1ccccc1)N2` (centres undefined), for which, in [1], the cell count came to 415. Also, the inhibition in experiment [1] was -5.8% (inactive); in [2], 33.8% (inactive); in experiment [4], 7.48% (inactive); in [9], -16.3% (inactive). The same molecule registered a nuclei count in experiment [2] of 65.6%. The z-score is -0.336 in experiment [3] (setting [10]), 0.972 in experiment [3] (setting [11]) and -0.0303 in experiment [3] (setting [12]). Also, the fluorescence slope in [5] is -0.544 (inactive). In experiment [6], the NADPH fluorescence slope was -7.9e-05 (inactive). The slope in [7] was 0.00462 (inactive). The result in experiment [8] was inactive.

What is called inhibition is the change of the read-out against control, counted positive when it falls.

Values taken from PubChem BioAssay.
